The values that follow come from PMC9389372 (RSC Advances, 2022).

For data set [1], the target named is Human acetylcholinesterase (Homo sapiens, UniProt P22303). In words: AChE inhibition, modified Ellman's spectrophotometric method. Type of data set: biochemical. To be noted: for inhibition at 1000 µM: read-out: AChE % inhibition, 10^−3 M. In general terms: Ellman's reagent forms a yellow product with free thiols.
The target in data set [2] is human butyrylcholinesterase (Homo sapiens, UniProt P06276). Kind of data set: BChE inhibition, modified Ellman's spectrophotometric method. Type of data set: biochemical. To be noted: for inhibition at 100 µM / inhibition at 1000 µM: read-out: BChE % inhibition.
The target in another data set is T1, MAO-A (Homo sapiens, UniProt P21397).
T1 sequence (P21397 1-527): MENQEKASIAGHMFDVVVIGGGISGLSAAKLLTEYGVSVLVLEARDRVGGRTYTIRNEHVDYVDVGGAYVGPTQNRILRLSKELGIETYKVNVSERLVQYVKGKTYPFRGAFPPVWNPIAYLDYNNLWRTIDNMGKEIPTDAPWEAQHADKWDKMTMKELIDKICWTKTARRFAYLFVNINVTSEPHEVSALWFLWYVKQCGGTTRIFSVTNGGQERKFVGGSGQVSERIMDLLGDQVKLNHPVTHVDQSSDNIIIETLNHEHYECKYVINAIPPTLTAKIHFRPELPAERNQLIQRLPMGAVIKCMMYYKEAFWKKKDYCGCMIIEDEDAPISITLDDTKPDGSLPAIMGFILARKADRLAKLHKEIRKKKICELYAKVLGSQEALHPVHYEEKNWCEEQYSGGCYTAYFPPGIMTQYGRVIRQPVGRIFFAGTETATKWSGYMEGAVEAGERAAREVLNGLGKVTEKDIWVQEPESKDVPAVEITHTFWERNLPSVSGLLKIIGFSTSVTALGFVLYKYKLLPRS
In words: MAO-A inhibition, in vitro fluorometric method. Type of data set: biochemical. To be noted: for inhibition at 100 µM / inhibition at 1000 µM: read-out: MAO-A % inhibition.

The target of the next data set is beta amyloid 1–42 (Aβ42) (Homo sapiens, UniProt P05067). In words: fluorometric beta amyloid 1–42. The format is biochemical. To be noted: for inhibition at 0.01 µM / inhibition at 0.1 µM / inhibition at 1 µM / inhibition at 10 µM: read-out: Percent inhibition of beta amyloid 1–42 (Aβ42) peptide aggregation.
The nature of another data set: Cytotoxicity, MTT assay. To be noted: mouse, NIH/3T3 mouse embryonic fibroblast cells. Type of data set: cell-based. In short, it runs like this:
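NIH/3T3 mouse embryonic fibroblasts, incubated according to the supplier's recommendation, were seeded at 1 × 10⁴ cells per well. Viability was read by MTT assay following the group's previously described standard procedure.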
A general note: Tetrazolium dyes change colour on reduction, which living cells bring about.

For another data set, the target named is T2, MAO-B (Homo sapiens, UniProt P27338).
T2 sequence (P27338 1-520): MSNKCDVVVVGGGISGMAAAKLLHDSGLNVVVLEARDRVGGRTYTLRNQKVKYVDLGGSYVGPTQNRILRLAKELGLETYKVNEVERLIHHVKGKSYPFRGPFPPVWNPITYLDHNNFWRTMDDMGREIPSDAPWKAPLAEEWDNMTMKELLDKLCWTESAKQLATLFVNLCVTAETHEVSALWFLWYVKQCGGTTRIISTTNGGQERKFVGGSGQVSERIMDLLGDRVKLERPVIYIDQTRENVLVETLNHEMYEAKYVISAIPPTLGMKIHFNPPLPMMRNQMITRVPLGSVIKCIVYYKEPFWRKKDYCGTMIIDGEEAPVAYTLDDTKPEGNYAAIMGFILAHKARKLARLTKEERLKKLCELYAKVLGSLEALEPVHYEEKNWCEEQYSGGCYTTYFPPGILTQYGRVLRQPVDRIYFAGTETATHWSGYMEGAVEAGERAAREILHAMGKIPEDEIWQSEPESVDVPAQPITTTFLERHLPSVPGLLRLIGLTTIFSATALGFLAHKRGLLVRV
Kind of data set: MAO-B inhibition, in vitro fluorometric method. Type of data set: biochemical.

Chain of Human acetylcholinesterase (P22303 32-614): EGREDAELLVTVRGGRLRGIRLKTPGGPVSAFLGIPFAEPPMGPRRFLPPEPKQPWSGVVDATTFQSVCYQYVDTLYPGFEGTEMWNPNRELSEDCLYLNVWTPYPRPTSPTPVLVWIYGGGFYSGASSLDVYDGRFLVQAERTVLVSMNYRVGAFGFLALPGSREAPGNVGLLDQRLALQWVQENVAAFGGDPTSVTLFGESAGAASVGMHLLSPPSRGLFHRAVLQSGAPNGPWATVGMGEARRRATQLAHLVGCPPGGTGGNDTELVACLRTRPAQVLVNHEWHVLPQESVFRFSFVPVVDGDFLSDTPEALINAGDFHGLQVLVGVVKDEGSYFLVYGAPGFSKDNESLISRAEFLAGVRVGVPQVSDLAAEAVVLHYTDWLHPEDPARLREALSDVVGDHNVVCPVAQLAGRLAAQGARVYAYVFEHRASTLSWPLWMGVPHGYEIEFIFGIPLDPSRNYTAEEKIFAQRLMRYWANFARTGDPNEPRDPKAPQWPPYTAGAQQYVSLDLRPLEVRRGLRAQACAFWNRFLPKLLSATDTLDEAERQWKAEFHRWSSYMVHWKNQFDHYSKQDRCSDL
Chain of human butyrylcholinesterase (P06276 29-602): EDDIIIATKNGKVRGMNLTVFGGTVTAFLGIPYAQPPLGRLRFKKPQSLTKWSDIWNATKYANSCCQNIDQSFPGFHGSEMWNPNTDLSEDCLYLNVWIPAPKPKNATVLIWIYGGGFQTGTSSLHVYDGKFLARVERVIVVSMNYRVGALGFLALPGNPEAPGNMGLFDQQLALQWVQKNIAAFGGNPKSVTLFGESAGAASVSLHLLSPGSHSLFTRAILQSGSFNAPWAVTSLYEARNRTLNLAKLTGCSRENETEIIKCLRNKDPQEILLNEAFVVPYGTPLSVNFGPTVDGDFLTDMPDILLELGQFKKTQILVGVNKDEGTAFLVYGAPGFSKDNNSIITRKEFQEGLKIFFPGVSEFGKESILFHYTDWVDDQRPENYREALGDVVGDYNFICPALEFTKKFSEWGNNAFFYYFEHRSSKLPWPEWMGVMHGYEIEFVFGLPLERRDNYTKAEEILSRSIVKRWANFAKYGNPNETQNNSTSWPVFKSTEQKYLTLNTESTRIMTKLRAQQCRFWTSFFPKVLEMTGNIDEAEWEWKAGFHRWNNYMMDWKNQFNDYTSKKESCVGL
Chain of beta amyloid 1–42 (Aβ42) (P05067 672-713): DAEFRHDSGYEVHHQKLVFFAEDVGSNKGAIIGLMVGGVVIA

As a reminder, the inhibition is the relative decrease from the control value, in per cent. What is called IC50 is the concentration that gives 50% inhibition. Consider `CN(C)CCN1CCN(Cc2ccc(C(=O)Nc3nc4ccccc4s3)cc2)CC1` [4f, N-(Benzo[d]thiazol-2-yl)-4-((4-(2-(dimethylamino)ethyl)piperazine-1-yl)methyl)benzamide], for which, in data set [1], the inhibition at 1000 µM came out at 96.4 ± 1.4%. Also, in data set [2], the 50% inhibitory concentration (IC50) was over 1000 µM, the inhibition at 100 µM stood at 32.8 ± 0.6% and the inhibition at 1000 µM came to 45.3 ± 0.9%. Besides, on MAO-A, the IC50 is over 100 µM, the inhibition at 100 µM came to 41.3 ± 0.9% and the inhibition at 1000 µM amounted to 67.9 ± 1.1%. In addition, at beta amyloid 1–42 (Aβ42), the inhibition at 0.01 µM was 58.6 ± 1.1%, the inhibition at 0.1 µM came out at 80.8 ± 2.1%, the inhibition at 1 µM came out at 90.6 ± 3.1% and the inhibition at 10 µM came to 97.3 ± 3.2%. In the data set “Cytotoxicity, MTT assay”, this compound showed a half-inhibitory concentration (IC50) of 72.9 ± 2.7 µM.

Regarding `C#CCN1CCN(Cc2ccc(C(=O)Nc3nc4cc(OC)ccc4s3)cc2)CC1` [4k, N-(5-Methoxybenzo[d]thiazol-2-yl)-4-((4-(prop-2-yn-1-yl)piperazine-1-yl)methyl)benzamide], in data set [1], it took 0.102 ± 0.0048 µM to reach half-maximal inhibition (IC50) and the inhibition at 1000 µM is 90.3 ± 1.5%. Further, in data set [2], the half-maximal inhibitory concentration (IC50) was over 1000 µM, the inhibition at 100 µM worked out at 26.4 ± 0.7% and the inhibition at 1000 µM was 30.4 ± 0.7%. In addition, on MAO-A, the IC50 is over 100 µM, the inhibition at 100 µM was determined as 39.9 ± 0.8% and the inhibition at 1000 µM was 58.6 ± 0.9%. The half-maximal inhibitory concentration (IC50) at MAO-B was 0.124 ± 0.0058 µM. Further, at beta amyloid 1–42 (Aβ42), the inhibition at 0.01 µM stood at 35.4 ± 1%, the inhibition at 0.1 µM came to 48.9 ± 1.3%, the inhibition at 1 µM worked out at 77.7 ± 2.7% and the inhibition at 10 µM was determined as 87.1 ± 3.2%.

Take `COc1ccc2sc(NC(=O)c3ccc(CN4CCN(CCN(C)C)CC4)cc3)nc2c1` [4m, 4-((4-(2-(Dimethylamino)ethyl)piperazine-1-yl)methyl)-N-(5-methoxybenzo[d]thiazol-2-yl)benzamide]: in data set [1], the IC50 is 0.0278 ± 0.001 µM and the inhibition at 1000 µM stood at 95.3 ± 1.2%. In addition, in data set [2], the half-inhibitory concentration (IC50) was over 1000 µM, the inhibition at 100 µM is 31.9 ± 0.8% and the inhibition at 1000 µM turned out to be 42.4 ± 0.8%. Moreover, at MAO-A, the 50% inhibitory concentration (IC50) was over 100 µM, the inhibition at 100 µM worked out at 37.9 ± 0.8% and the inhibition at 1000 µM is 61.3 ± 0.9%. Besides, the 50% inhibitory concentration (IC50) against MAO-B was determined as 0.0567 ± 0.0022 µM. At beta amyloid 1–42 (Aβ42), the half-inhibitory concentration (IC50) amounted to 0.199 ± 0.0088 µM, the inhibition at 0.01 µM was found to be 53.6 ± 1%, the inhibition at 0.1 µM was determined as 72.5 ± 2.2% and the inhibition at 1 µM was determined as 88.9 ± 2%. In addition, the inhibition at 10 µM at beta amyloid 1–42 (Aβ42) stood at 94.7 ± 2.1%.
